We go through 26 compounds from ChEMBL document CHEMBL1159038, “Synthetic studies on selective adenosine A2A receptor antagonists: synthesis and structure-activity relationships of novel benzofuran derivatives” (Bioorg Med Chem Lett, 2010).

Structures are written as SMILES.

Series [1] has as its target T1, Adenosine receptor A2b (Homo sapiens) (UniProt P29275).
T1 sequence (whole entry): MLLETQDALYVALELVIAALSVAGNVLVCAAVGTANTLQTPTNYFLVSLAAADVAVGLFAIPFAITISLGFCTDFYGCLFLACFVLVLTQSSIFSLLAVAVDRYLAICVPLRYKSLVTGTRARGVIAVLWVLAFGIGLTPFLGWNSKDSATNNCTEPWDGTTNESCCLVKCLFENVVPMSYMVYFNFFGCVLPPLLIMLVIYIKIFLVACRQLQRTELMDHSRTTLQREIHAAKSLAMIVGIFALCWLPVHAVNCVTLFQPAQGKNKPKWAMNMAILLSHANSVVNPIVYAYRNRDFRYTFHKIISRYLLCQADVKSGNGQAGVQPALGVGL
The experiment in a line: Antagonist activity at human adenosine A2B receptor at 1 umol/L. It counts as functional.

Series [2] deals with Adenosine receptor A2a (Homo sapiens) (UniProt P29274). Kind of series: Inhibition of [3H]CGS21680 binding to human adenosine A2A receptor at 1 umol/L by scintillation counting. An outline of the steps:
(§1)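 Membranes from cells transfected with human A2A receptor, diluted 20-fold in 50 mmol/L Tris pH 7.4 with 120 mmol/L NaCl, 5 mmol/L KCl, 10 mmol/L MgCl2, 2 mmol/L CaCl2 and 2 U/mL adenosine deaminase. Incubated with [3H]CGS21680 (final 75 nmol/L) and test drug, 25 °C for 90 min. Filtered through 0.5% polyethyleneimine-treated filters, then scintillation counted. Nonspecific binding with 50 µmol/L NECA. Triplicate average.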

The target of series [3] is T1, Adenosine receptor A2b (Homo sapiens). The experiment in a line: Antagonist activity at human adenosine A2B receptor at 10 umol/L. It counts as functional.
Series [4] is described as follows: Intrinsic clearance in rat liver microsomes. It counts as ADME, Microsome. The essentials:
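Rat liver microsomal incubations gave the apparent intrinsic clearance (CL_int). This was corrected for the free fraction of compound in the incubation to give CL_int/f_m.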
For orientation: Microsomes from liver hold many membrane-bound enzymes, among them those of drug oxidation.

The target in series [5] is Adenosine receptor A2a (Homo sapiens) (UniProt P29274). The experiment in a line: Inhibition of [3H]CGS21680 binding to human adenosine A2A receptor at 0.1 umol/L by scintillation counting. An outline of the steps:
as §1

Series [6] deals with T2, Adenosine receptor A1 (Homo sapiens) (UniProt P30542).
T2 sequence (whole entry): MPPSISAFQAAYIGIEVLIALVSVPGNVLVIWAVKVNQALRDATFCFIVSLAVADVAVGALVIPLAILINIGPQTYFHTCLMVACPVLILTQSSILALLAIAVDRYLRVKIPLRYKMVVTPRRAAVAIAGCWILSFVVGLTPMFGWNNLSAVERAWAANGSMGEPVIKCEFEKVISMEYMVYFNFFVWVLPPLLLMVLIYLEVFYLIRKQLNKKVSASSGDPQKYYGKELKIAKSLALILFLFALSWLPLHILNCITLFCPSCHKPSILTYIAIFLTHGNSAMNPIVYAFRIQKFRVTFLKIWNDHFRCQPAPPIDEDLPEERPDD
Kind of series: Antagonist activity at human adenosine A1 receptor at 10 umol/L. In kind it is functional.

Series [7] addresses T2, Adenosine receptor A1 (Homo sapiens). The experiment in a line: Antagonist activity at human adenosine A1 receptor at 1 umol/L. In kind it is functional.
Series [8] deals with Adenosine receptor A2a (Homo sapiens) (UniProt P29274). Kind of series: Inhibition of [3H]CGS21680 binding to human adenosine A2A receptor at 0.01 umol/L by scintillation counting. An outline of the steps: as §1
For a further series, the system named is Mus musculus. Kind of series: Antiparkinsonian effect in mouse assessed as inhibition of CGS-21680-induced catalepsy at 10 mg/kg, po. It counts as functional. An outline of the steps:
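Compounds were given orally at 10 mg/kg to mice. Catalepsy was induced with CGS, and inhibition of catalepsy is expressed as %.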

Adenosine receptor A2a (Homo sapiens), sequence (P29274 whole entry): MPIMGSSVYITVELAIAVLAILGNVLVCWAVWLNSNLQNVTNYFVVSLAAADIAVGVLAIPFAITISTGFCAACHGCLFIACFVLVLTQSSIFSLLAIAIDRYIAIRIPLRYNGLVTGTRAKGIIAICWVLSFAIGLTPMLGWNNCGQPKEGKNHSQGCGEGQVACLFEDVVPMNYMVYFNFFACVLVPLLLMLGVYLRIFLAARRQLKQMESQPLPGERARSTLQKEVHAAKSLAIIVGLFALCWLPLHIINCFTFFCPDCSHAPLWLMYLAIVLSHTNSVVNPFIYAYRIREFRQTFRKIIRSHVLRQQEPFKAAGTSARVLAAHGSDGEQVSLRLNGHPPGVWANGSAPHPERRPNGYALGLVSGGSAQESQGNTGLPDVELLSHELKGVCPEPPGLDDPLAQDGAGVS

On to `COc1ccc(-c2ccccc2)c2cc(C(=O)Nc3ccc(Cn4ccnc4)cc3)oc12`, for which the inhibition – broadly, the drop in the measured response relative to a control, in per cent – in series [1] is 1%; in [2] it was 95%; in series [3], 1%; in [5], 64%; in [6], 10%; in [7] it was 9%. Also, the inhibition in [8] stood at 24%. In addition, in [4], the intrinsic metabolic clearance (CLint scaled) – broadly, the capacity of the preparation to metabolise the compound, expressed as a volume cleared per time – is 2600 mL/min/kg. For the same compound, in the series on Mus musculus, the inhibition in vivo (in general, the share of the control response that was lost under treatment) at 10 mg/kg stood at 12%.

Consider `COc1ccc(-c2ccc(OC)c3oc(C(=O)Nc4ccc(Cn5ccnc5)cc4)cc23)cc1`, for which the inhibition was 90% in series [2]; 4% in [3]; 63% in series [5]; -4% in series [7]; 24% in [8]. Besides, the inhibition in vivo at 10 mg/kg in the series on Mus musculus worked out at 54%.

`COC(=O)c1ccc(OC)c2oc(C(=O)Nc3ccc(Cl)cc3)cc12`: the inhibition in series [2] is 77%; in series [5], 43%; in series [8], 1%.

As for `COC(=O)c1ccc(OC)c2oc(C(=O)Nc3cccc(F)c3)cc12`, the inhibition is 86% in series [2], 58% in [5] and 14% in series [8]. Also, in the series with Mus musculus, the inhibition in vivo at 10 mg/kg came out at 48%.

As to `COc1ccc(-c2ccc(Cl)cc2)c2cc(C(=O)Nc3ccc(Cn4ccnc4)cc3)oc12`, the inhibition in series [5] came out at 33%; in series [8], 8%.

For the compound `COc1ccc(-c2ccccc2)c2cc(NC(C)=O)oc12`, the inhibition is 91% in [5] and 62% in series [8]. Besides, the inhibition in vivo at 10 mg/kg in the series with Mus musculus worked out at 28%.

In the case of `COc1ccc(-c2ccccc2)c2cc(C(=O)Nc3c(Cl)cncc3Cl)oc12`, the inhibition was 101% in series [5] and 83% in series [8]. For the same compound, the inhibition in vivo at 10 mg/kg with Mus musculus was 74%.

With `COc1ccc(-c2ccccc2)c2cc(C(=O)NN3CCOCC3)oc12`, the inhibition was 81% in series [1]; 103% in [2]; 98% in [3]; 81% in series [5]; 82% in [6]; 37% in series [7]. For the same compound, in [8], the inhibition amounted to 39%. This compound showed a CLint scaled in series [4] of 20.3 mL/min/kg. The inhibition in vivo at 10 mg/kg with Mus musculus was found to be 78%.

As to `COc1ccc(-c2ccccc2)c2cc(NC(=O)Oc3ccc(F)cc3)oc12`, the figures for the inhibition in [5] and in [8] were 32% and 11%, respectively.

Regarding `COc1ccc(-c2ccccc2)c2cc(NC(=O)Nc3ccc(F)cc3)oc12`, the figures for the inhibition in series [5] and in series [8] were 37% and 22%, respectively.

In the case of `COc1ccc(-c2ccccc2)c2cc(C(=O)Nc3ccc(F)cc3)oc12`, the inhibition amounted to 67% in series [2], 49% in series [5] and 13% in series [8].

For `COc1ccc(-c2ccccc2)c2cc(NC(=O)Oc3ccccc3)oc12`, the values for the inhibition in series [5] and in series [8] were 65% and 23%, respectively. Further, the inhibition in vivo at 10 mg/kg with Mus musculus turned out to be 34%.

`CNC(=O)c1cc2c(-c3ccccc3)ccc(OC)c2o1`: the inhibition in series [5] came to 88%; in series [8], 57%. Moreover, the inhibition in vivo at 10 mg/kg in the series with Mus musculus was found to be 18%.

Turning to `COC(=O)c1ccc(OC)c2oc(C(=O)Nc3ccc(Cn4ccnc4)cc3)cc12`, the inhibition in [2] is 98%; in series [5] it was 80%; in series [8], 40%. In addition, the inhibition in vivo at 10 mg/kg with Mus musculus was 0%.

In the case of `COc1ccc(-c2ccccc2)c2cc(C(=O)Nc3ccncc3)sc12`, the figures for the inhibition in [5] and in series [8] were 31% and 11%, respectively.

For the compound `CCOC(=O)c1ccc(-c2ccc(OC)c3oc(C(=O)Nc4ccccc4)cc23)cc1`, the inhibition in series [2] was -8%; in [5], -2%.

As for `COc1ccc(-c2ccccc2)c2cc(C(=O)Nc3ccncc3)oc12`, the inhibition amounted to 21% in series [1]; 100% in [2]; 58% in series [3]; 77% in series [6]; 20% in series [7]. In addition, the CLint scaled in [4] was 580 mL/min/kg. Moreover, the inhibition in vivo at 10 mg/kg in the series with Mus musculus came out at 40%.

Take `COc1ccc(-c2csc(-c3ccc(C)nc3)n2)c2cc(C(=O)Nc3ccc(Cn4ccnc4)cc3)oc12`: the values for the inhibition in series [2], in [5] and in series [8] were 20%, 23% and 12%, respectively.

For the compound `COc1ccc(-c2ccc(Cl)cc2)c2cc(C(=O)Nc3ccncc3)oc12`, the inhibition in series [5] was found to be 28%; in series [8] it was 18%.

Consider `COC(=O)Nc1cc2c(-c3ccccc3)ccc(OC)c2o1`, for which the figures for the inhibition in [5] and in series [8] were 85% and 28%, respectively. The inhibition in vivo at 10 mg/kg in the series on Mus musculus is 86%.

`COC(=O)c1ccc(OC)c2oc(C(=O)Nc3ccccc3)cc12`: the results for the inhibition in series [2], in [5] and in series [8] were 86%, 49% and 6%, respectively. Also, the CLint scaled in [4] was 758 mL/min/kg.

For the compound `COc1ccc(-c2ccccc2)c2cc(C(=O)Nc3ccc(Cn4ccnc4)cc3)sc12`, the inhibition was 20% in [5] and 25% in series [8].

As for `COC(=O)c1ccc(OC)c2oc(C(=O)Nc3ccc(OC)cc3)cc12`, the inhibition in series [2] was determined as 91%; in series [5], 53%.

Regarding `COc1ccc(NC(=O)c2cc3c(-c4csc(-c5ccccc5)n4)ccc(OC)c3o2)cc1`, the inhibition in series [5] was 11%; in series [8], 6%.

For the compound `COc1ccc(-c2csc(-c3ccc(C)nc3)n2)c2cc(C(=O)Nc3ccc(F)cc3)oc12`, the inhibition was 4% in [2], 6% in series [5] and 17% in series [8].

Regarding `COc1ccc(-c2csc(C)n2)c2cc(C(=O)Nc3ccc(F)cc3)oc12`, the inhibition was 60% in [2], 15% in series [5] and 1% in series [8].
